Data: article PMC3718025 (Bioconjugate chemistry, 2011)

Tested on: luciferase expression in M21+GL3 cells
Experiment: Luciferase knockdown
Assay type: cell-based, human
Details: 25 nM, no transfection agent; 4 h serum free, then 2% serum to 96 h
Method in brief: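 M21+GL3 stable clone made by nucleoporation with pGL3-promoter plus pcDNA3.1/hygro (10:1), selected two weeks in 500 μg/ml hygromycin B. siRNA added 4 h at 37°C in serum-free OPTI-MEM, then serum added to 2% and incubated to 96 h total. Lipofectamine 2000-complexed siRNA served as positive control, its medium swapped to DMEM-H with 2% serum. Lysate luminescence read and normalized to total cellular protein.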

Question: “AccGAAAGGucuuAccGGAdTsdTX2 (head to tail) [compound 14]” was tested. Which reduction in luciferase did it give?
Answer: 70%
